Shown are actives, neighbours in structure and some others; about 3.4% of the full set was active somewhere.
Ecoli rRNA inh – inhibitors of bacterial rRNA selective over humanized ribosomes | E. coli WT GFP vs humanized-ribosome RFP mutants, fluorescence, 24 h; stronger effect = lower value; DMSO median 0, no signal -100 | GFP signal change (wild-type ribosome), % (no concentration beside the values) | AID 720706 | 350,000 tested, 1.6% active;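 active = significant combined selectivity score with lowered wild-type GFP, culture density cut under 30%, mutant RFP and density less affected; inactive = any of these conditions unmet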
S100A4 MyoIIA – blocks human S100A4 binding to myosin IIA peptide. P26447. S100A4/TAMRA-MyoIIA peptide fluorescence polarization. inhibition, % at 10.7 µM. 360,000 tested, 0.14% active. AID 652163;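 active = mean inhibition of at least 70% across replicates, with every replicate also reaching that level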
Target sequence (P26447 whole entry, looked up): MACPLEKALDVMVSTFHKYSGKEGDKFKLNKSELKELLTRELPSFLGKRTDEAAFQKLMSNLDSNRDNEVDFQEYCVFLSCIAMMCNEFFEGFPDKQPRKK
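Assay system: human S100A4 monomer with TAMRA-labelled myosin IIA peptide / Buffer or medium: Calcium-containing HEPES buffer, pH 7.2 / Reagent: TAMRA-labelled myosin IIA heavy-chain peptide probe, 5 nM / Compound: one dose per compound / Timing: polarization read 5 min after assay mix addition, stable 5–60 min / Benchmarks: neutral control DMSO, positive control TFP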
ERAP1 inh – inhibitors of human ERAP1 aminopeptidase | recombinant ERAP1, Leu-AMC fluorescence, 60 min | AID 652197 | inhibition, % at 10.7 µM | 340,000 tested, 0.15% active;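 active = mean replicate inhibition of at least 30%, or all replicates individually reaching that 30% level; inactive = mean below 30% and not every replicate reaching it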;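 also: 0% = neutral control wells and 100% = L-leucinethiol positive control wells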
SIRT5 inh – blocks human SIRT5 desuccinylation of peptide; 330,000 tested, 1.1% active; AID 652115; Q9NXA8; inhibition, % at 15 µM; Purified SirT5, succinyl-peptide AMC, trypsin-coupled fluorescence; in the data active = inhibition above about 15%
Target sequence (Q9NXA8 whole entry, looked up): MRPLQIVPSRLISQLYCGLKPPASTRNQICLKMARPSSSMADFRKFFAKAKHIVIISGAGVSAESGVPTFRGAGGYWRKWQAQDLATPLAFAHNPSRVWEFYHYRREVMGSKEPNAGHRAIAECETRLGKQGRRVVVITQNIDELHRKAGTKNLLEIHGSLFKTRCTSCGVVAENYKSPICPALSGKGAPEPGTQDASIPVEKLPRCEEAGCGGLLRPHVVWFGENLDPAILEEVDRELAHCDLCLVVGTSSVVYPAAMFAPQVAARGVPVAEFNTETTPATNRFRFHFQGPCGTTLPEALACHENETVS
E-sel inducer – E-selectin induction on HUVECs | HUVEC E-selectin immunofluorescence imaging; normalized: neutral wells 0, TNF-alpha wells 100 | AID 686992 | 260,000 tested, 0.37% active | P16581 | activation, % at 7.58 µM;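 active = mean E-selectin-positive cell signal at least 10% of the positive control, reached in at least 60% of replicates, without over 20% cell loss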
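material = human umbilical vein endothelial cells (HUVEC), E-selectin induction | quantity = 3,000 cells/well | medium = EGM-2 growth medium on 0.1% gelatin-coated wells | technique = immunofluorescence imaging | read-out basis = % PE-positive cells | control set = TNF-alpha positive control, DMSO neutral control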
MLL AF4-AF9 inh – MLL-AF4/AF9 protein interaction inhibition; P42568; AlphaScreen, biotin-AF4 peptide binding to FLAG-AF9; inhibition, % at 10 µM; 350,000 tested, 0.47% active; AID 651704;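 active = every replicate reaching a set inhibition limit, whatever the replicate mean, cut at about 25% in these data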;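 also: 0% = plate neutral control median and 100% = total signal loss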
Starred values were filed as active, the others as inactive; ? = inconclusive; nt = not tested or not shown.

SMILES | Ecoli rRNA inh | S100A4 MyoIIA | ERAP1 inh | SIRT5 inh | E-sel inducer | MLL AF4-AF9 inh
COc1ccc(NC(=O)Nc2ccc3c(c2)C(=O)N([C@@H](C)CO)C[C@H](C)[C@H](CN(C)Cc2ccc(Cl)c(Cl)c2)O3)cc1 | -1 | 1 | 1 | 19* | 11 | 0
Cc1ccc(-c2ccc([C@H]3[C@@H](CO)N4CCCCN(S(=O)(=O)c5ccccc5C)C[C@@H]34)cc2)cc1 | 6 | 0 | -2 | 7 | 0 | -4
COc1ccc2c3c([nH]c2c1)[C@@H](CO)N(Cc1ccccc1)CC31CCN(C)CC1 | 5 | nt | nt | nt | 0 | nt
C[C@H]1CN([C@@H](C)CO)C(=O)c2cc(NC(=O)Nc3ccc(C(F)(F)F)cc3)ccc2O[C@H]1CN(C)S(=O)(=O)c1ccc(Cl)cc1 | 3 | -8 | 0 | 23* | 0 | 0
Cc1ccc(N=Nc2cc(C)ccc2O)c(C)c1 | 12 | 13 | 1 | 0 | nt | 4
C[C@@H]1CN([C@@H](C)CO)C(=O)c2cc(NC(=O)Nc3ccc(C(F)(F)F)cc3)ccc2O[C@H]1CN(C)S(=O)(=O)c1ccccc1 | 3 | 2 | 3 | 2 | 79* | -2
Cc1cc(C)c(C(=O)C(C)OC(=O)Cc2n[nH]c(=O)c3ccccc23)cc1C (centres undefined) | -4 | -11 | -4 | 15* | -1 | 0
COc1ccc2c3c([nH]c2c1)[C@@H](CO)N(C(C)=O)CC31CN(Cc2cc(-c3ccccc3)on2)C1 | -5 | 10 | -1 | 0 | 0 | ?
C[C@@H]1CN([C@H](C)CO)C(=O)c2cc(C#Cc3cccnc3)cnc2O[C@H]1CN(C)Cc1ccc(F)cc1 | 2 | -3 | nt | 2 | 0 | 0
O=C1N=C(N2CCN(c3ccccc3)CC2)S/C1=C\c1ccco1 | -9 | 2 | -2 | 6 | 0 | 2
CC1CCN(C(=S)NC(=O)c2cccs2)CC1 | -22* | -3 | 3 | -2 | 1 | -29
O=C(Nc1ccc(Cl)c(Cl)c1)Nn1cnnc1 | -22* | 1 | 2 | 3 | nt | 3
C[C@H]1CN([C@@H](C)CO)C(=O)Cc2cc(NC(=O)C3CCCCC3)ccc2O[C@@H]1CN(C)Cc1ccc(C(F)(F)F)cc1 | -2 | 7 | 1 | 2 | 0 | -1
CC12CC(c3ccccc3O1)C(/C(N)=N/NC(=O)c1ccc(F)cc1)C(=O)N2 (centres undefined) | nt | -1 | 1 | 16* | nt | 0
CC(C)(C)c1cccc(C2(O)C(=O)c3ccccc3C2=O)c1O | -38* | 0 | 3 | -2 | nt | 0
COc1ccc(OC)c(S(=O)(=O)N2CCN(c3ccccc3OC)CC2)c1 | -10 | -4 | 3 | 1 | 0 | 2
O=C(O)c1c(-n2cccc2)sc2c1CCCC2 | -44* | -2 | -2 | -1 | nt | -1
COC(=O)[C@H]1[C@H](CO)[C@H]2Cn3c(ccc(-c4ccccc4OC)c3=O)[C@H]2N1C(=O)c1cccnc1 | 2 | 0 | 1 | 0 | 0 | -2
O=C(Nc1ccccc1)Nc1nc(-c2ccc(Cl)cc2)cs1 | -18* | -3 | -3 | -2 | nt | -4
CN(C(=O)CSc1nc(-c2ccc(C(C)(C)C)cc2)c(C#N)c(=O)[nH]1)C1CCCCC1 | -6 | -10 | 1 | 17* | nt | 0
C[C@@H]1CN([C@@H](C)CO)C(=O)c2cccc(NC(=O)CCCCCC(=O)Nc3ccccc3N)c2O[C@H]1CN(C)S(=O)(=O)c1ccc(Cl)cc1 | -2 | -3 | -7 | 0 | 0 | -6
C[C@@H]1CN([C@@H](C)CO)C(=O)c2cccc(NC(=O)Nc3ccc(C(F)(F)F)cc3)c2O[C@@H]1CN(C)Cc1ccccc1 | -56 | -9 | -1 | -2 | -1 | 6
COc1ccc(CNS(=O)(=O)c2ccc3oc(C(=O)O)c(C)c3c2)cc1 | -7 | 3 | -2 | -6 | nt | -7
